{"source": "paper PMC6463402", "about": "(Current Radiopharmaceuticals, 2019)", "key": {"[1]": {"test_system": "C57BL/6 mice", "experiment": "PET/CT imaging, control healthy mice", "assay_type": "in vivo", "settings": "wild-type mice, i.v.", "summary_of_the_method": "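Male C57BL/6 controls (aged 13 months), anaesthetised with 4-5% isoflurane (1-2% maintenance), received 30-37 MBq via lateral tail vein. Dynamic PET ran 120 min, framed 10x2 min, 5x5 min and 5x15 min, with CT at 45 kVp for anatomy. Decay-corrected PET was fused with CT and an MRI mouse brain template holding predefined brain regions of interest.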"}, "[2]": {"experiment": "Stability in plasma", "assay_type": "in vitro ADME, human", "settings": "2 h incubation at 37 °C"}, "[3]": {"biological_target": "Aβ plaques (Homo sapiens, UniProt P05067)", "sequence (P05067 672-713)": "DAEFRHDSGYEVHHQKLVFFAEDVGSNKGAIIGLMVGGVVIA", "experiment": "In vitro binding assays with Aβ plaques", "set-up": "species or system 3xTg-AD mice"}, "[4]": {"experiment": "Biodistribution study and non-compartmental pharmacokinetics", "assay_type": "in vivo, Balb/C mice", "settings": "i.v.", "summary_of_the_method": "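Thirty healthy male Balb/C mice (10-12 weeks, 28.5±2.0 g) in 6 groups of 5 received 20-40 MBq i.v. via lateral tail vein. Blood was collected and mice were killed at 5, 15, 30, 45, 70 and 180 min. Organs were removed, washed with saline, dried and weighed, and radioactivity was well-counted. Plasma PK parameters came from non-compartmental analysis, reported as mean and standard deviation.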"}, "[5]": {"test_system": "APPSwe/PS1dE9 mice", "experiment": "PET/CT imaging, transgenic mice", "assay_type": "in vivo", "settings": "static PET at 30 min, n=3, no statistical significance", "summary_of_the_method": "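Male APPSwe/PS1dE9 transgenic mice (aged 12 months) and male C57BL/6 controls (aged 13 months) under isoflurane received 30-37 MBq i.v. via tail vein. PET/CT images were fused with a brain-template atlas to give regional values. In static images, regional SUV was normalised to brain stem (n=3). Transgenic and control regions were compared by Student's t-test, α=0.05.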"}, "[6]": {"experiment": "Protein binding assay", "assay_type": "in vitro ADME", "settings": "human plasma, gel filtration", "summary_of_the_method": "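Human plasma (1 mL) with 100 μL radiotracer was incubated at 37 °C for 120 min. At 30, 60 and 120 min, 50 μL was applied to pre-spun G-50 size-exclusion spin columns, left 2 min, and centrifuged 2 min at 3300 rpm, 4 °C. Column (free) and eluate (bound) activity were gamma-counted. The blank used 0.1 M phosphate buffer instead of plasma, at 120 min.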"}, "[7]": {"experiment": "Lipophilicity, n-octanol/phosphate buffer partition coefficient", "assay_type": "physicochemical", "settings": "n-octanol/phosphate buffer 0.1 mol/L, pH 7.4; mean of two batches in triplicate"}, "[8]": {"experiment": "Stability in the final formulation", "assay_type": "physicochemical", "settings": "6 h, room temperature", "summary_of_the_method": "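Three samples of the formulated tracer, a filtered ethanol/saline formulation with phosphate and Tween 80, were held at room temperature. Each was analysed at 0, 1, 2, 3, 4, 5 and 6 h by radio-HPLC on C18 with MeCN:H2O 75:25 at 1 mL/min, using UV 215 nm and gamma detectors. Radiochemical purity was taken as the tracer peak area relative to total radioactivity.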"}, "[9]": {"settings": "cited from earlier work"}, "[10]": {"biological_target": "Aβ", "settings": "cited from earlier work"}, "[11]": {"settings": "brain serial sections of 3xTg-AD mice"}, "[12]": {"settings": "plasma of healthy Balb/C male mice, NCA"}}, "note": "Read-outs that look alike come from different tables or passages of the source.", "data": [{"smiles": "COc1ccc2cc(CCC[18F])ccc2c1", "note": "[[^18F]Amylovis, 2-(3-[^18F]fluoropropyl)-6-methoxynaphthalene]", "values": [{"measurement": "time of maximum activity in brain (dynamic PET)", "setting": "[1]", "result": 2, "unit": "min"}, {"measurement": "stability in fresh human plasma", "setting": "[2]", "result": "not degraded"}, {"measurement": "Kd", "setting": "[3]", "result": 0.16, "unit": "nM"}, {"measurement": "Bmax", "setting": "[3]; [11]", "result": 119.4, "unit": "nM"}, {"measurement": "fold higher BP than [^11C]PIB", "setting": "[3]; [11]", "result": 3, "unit": "folds"}, {"measurement": "fold higher affinity for Aβ plaques compared with [^11C]PIB", "setting": "[3]; [11]", "result": 6, "unit": "fold"}, {"measurement": "bone uptake", "setting": "[4]; healthy Balb/C mice", "result": "relatively high bone uptake"}, {"measurement": "uptake in kidneys and liver", "setting": "[4]; healthy Balb/C mice", "result": "high uptake values"}, {"measurement": "brain uptake (washout/clearance)", "setting": "[4]; healthy Balb/C mice, 60 min", "result": "0.11±0.03", "unit": "%ID/g"}, {"measurement": "T1/2 (plasma)", "setting": "[4]; [12]", "result": "37 ± 10", "unit": "min"}, {"measurement": "Vss", "setting": "[4]; [12]", "result": "10.3 ± 2.9", "unit": "mL"}, {"measurement": "Vss/kg", "setting": "[4]; [12]", "result": "0.372 ± 0.11", "unit": "L/kg"}, {"measurement": "uptake in cortex, transgenic vs control healthy mice (SUVr to brain stem)", "setting": "[5]", "result": "slightly incremented uptake"}, {"measurement": "plasma protein binding (PPB)", "setting": "[6]", "result": "high PPB percentage"}, {"measurement": "log Poct/PBS", "setting": "[7]", "result": "2.46 ± 0.06"}, {"measurement": "stability (radiochemical purity) of final formulation", "setting": "[8]", "result": "did not significantly change"}]}, {"smiles": "CNc1ccc(/C=C/c2ccc(OCCOCCOCCF)cc2)cc1", "note": "[[^18F]Florbetaben, BAY94-9172]", "values": [{"measurement": "Log P", "setting": "[9]", "result": "2.41 [65]"}, {"measurement": "Kd", "setting": "[10]; AD brain homogenates ref 60", "result": 16, "unit": "nM"}]}, {"smiles": "CNc1ccc(/C=C/c2ccc(OCCOCCOCCF)nc2)cc1", "note": "[[^18F]Florbetapir, AV-45]", "values": [{"measurement": "Kd", "setting": "[10]; AD brain homogenates ref 62", "result": 3.72, "unit": "nM"}]}, {"smiles": "CNc1ccc(-c2nc3ccc(O)cc3s2)cc1F", "note": "[[^18F]Flutemetamol, GE-067]", "values": [{"measurement": "Log P", "setting": "[9]", "result": "1.7 [64]"}, {"measurement": "Kd", "setting": "[10]; AD brain homogenates ref 59", "result": 6.7, "unit": "nM"}]}]}
